Assay results published in article PMC9588736 (Cell chemical biology, 2022).
pIC50: −log10 of the molar value. Like-named read-outs stand apart in the source and are kept apart here. Blank lines part the entries; values can stand above or below the molecule they belong to.

What was measured:
KEAP1 [1] = target: T1, KEAP1 (Homo sapiens, UniProt Q14145); assay: Immunoblot of KEAP1 degradation in WT and CRBN−/− MM.1S cells; assay type: cell-based; conditions: for KEAP1 degradation in CRBN knockout cells: CRBN−/− MM.1S cells; for KEAP1 degradation in CRBN knockout cells / KEAP1 degradation in wildtype cells: 5 μM, 2-hour treatment; for KEAP1 degradation: MM.1S cells; for KEAP1 degradation in wildtype cells: wildtype MM.1S cells
Target sequence in this assay (Q14145 whole entry): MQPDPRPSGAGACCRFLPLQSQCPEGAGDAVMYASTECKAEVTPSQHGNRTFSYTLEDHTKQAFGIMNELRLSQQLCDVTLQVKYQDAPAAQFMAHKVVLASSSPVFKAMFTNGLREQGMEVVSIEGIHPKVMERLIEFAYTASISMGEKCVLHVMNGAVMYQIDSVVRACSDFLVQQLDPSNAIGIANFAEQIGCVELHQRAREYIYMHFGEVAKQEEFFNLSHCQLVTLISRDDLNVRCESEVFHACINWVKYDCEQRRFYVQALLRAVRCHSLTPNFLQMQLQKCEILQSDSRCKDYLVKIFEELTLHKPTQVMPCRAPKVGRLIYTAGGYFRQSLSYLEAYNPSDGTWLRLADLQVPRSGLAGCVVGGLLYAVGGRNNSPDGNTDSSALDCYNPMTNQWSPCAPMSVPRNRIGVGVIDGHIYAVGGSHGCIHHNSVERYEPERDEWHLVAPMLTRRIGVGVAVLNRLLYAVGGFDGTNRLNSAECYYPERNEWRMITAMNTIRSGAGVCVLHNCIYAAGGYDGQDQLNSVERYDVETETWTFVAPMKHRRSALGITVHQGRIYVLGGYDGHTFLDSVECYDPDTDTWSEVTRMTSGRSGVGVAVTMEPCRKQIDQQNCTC

KEAP1-BRD4BD2 = KEAP1-BRD4BD2 (Homo sapiens, UniProt O60885+Q14145); assay: KEAP1-BRD4BD2 dimerization TR-FRET assay; assay type: biochemical
KEAP1-BRD4BD2, sequence (Q14145 321-609 limits assumed, other chains not shown): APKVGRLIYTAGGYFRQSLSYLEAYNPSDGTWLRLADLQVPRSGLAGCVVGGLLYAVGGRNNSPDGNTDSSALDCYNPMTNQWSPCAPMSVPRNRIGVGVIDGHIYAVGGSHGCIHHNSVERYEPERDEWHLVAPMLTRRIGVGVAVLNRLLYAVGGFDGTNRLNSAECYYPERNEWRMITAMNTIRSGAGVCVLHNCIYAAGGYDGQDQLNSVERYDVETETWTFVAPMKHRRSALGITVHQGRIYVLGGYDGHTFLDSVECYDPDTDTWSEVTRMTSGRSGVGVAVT
Procedure, shortened: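 TR-FRET mix: 200 nM biotinylated human BRD4BD2, 200 nM Alexa Fluor 647-labelled human KEAP1 (residues 321–609, insect-cell expressed, SpyCatcher-labelled) and 2 nM Eu-streptavidin. Buffer was 50 mM Tris pH 8.0, 200 mM NaCl, 0.1% Pluronic F-68, 0.5% BSA and 1 mM TCEP; compound was titrated. After 15 min at room temperature, excitation was 337 nm and the 665/620 nm ratio was read over thirty 200-s cycles. Mean ± SD of ≥3 technical replicates; two independent experiments.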

BRD4 = BRD4 (Homo sapiens, UniProt O60885); assay: Immunoblot of BRD4 degradation in MM.1S cells; assay type: cell-based; conditions: for cellular degradation of BRD4, linker library: 16 h
Procedure, shortened: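 MM.1S cells were treated with test compound for 16 h (24 h in the initial screen). For rescue, cells were pretreated 2 h with 10 μM KEAP1 inhibitor, 10 μM JQ1 or 1 μM MLN4924. Lysates in RIPA were BCA-normalised, run on 4–12% gels and blotted to PVDF with IRDye secondaries. BRD4 bands were quantified relative to β-actin. Two independent experiments.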

KEAP1 [2] = target: T1, KEAP1; assay: KEAP1-NRF2 displacement TR-FRET assay; assay type: binding
Target sequence in this assay (Q14145 321-609): as the sequence (Q14145 321-609 limits assumed, other chains not shown) above

OVCAR8 cells = assay: Proteomics profiling of KEAP1-CRBN PROTACs; assay type: cell-based, human; conditions: legend: MM.1S cells, 5 h, 5 μM
CRBN = CRBN (Homo sapiens, UniProt Q96SW2); assay: Immunoblot of CRBN in MM.1S cells; assay type: cell-based
CRBN, sequence (Q96SW2 whole entry): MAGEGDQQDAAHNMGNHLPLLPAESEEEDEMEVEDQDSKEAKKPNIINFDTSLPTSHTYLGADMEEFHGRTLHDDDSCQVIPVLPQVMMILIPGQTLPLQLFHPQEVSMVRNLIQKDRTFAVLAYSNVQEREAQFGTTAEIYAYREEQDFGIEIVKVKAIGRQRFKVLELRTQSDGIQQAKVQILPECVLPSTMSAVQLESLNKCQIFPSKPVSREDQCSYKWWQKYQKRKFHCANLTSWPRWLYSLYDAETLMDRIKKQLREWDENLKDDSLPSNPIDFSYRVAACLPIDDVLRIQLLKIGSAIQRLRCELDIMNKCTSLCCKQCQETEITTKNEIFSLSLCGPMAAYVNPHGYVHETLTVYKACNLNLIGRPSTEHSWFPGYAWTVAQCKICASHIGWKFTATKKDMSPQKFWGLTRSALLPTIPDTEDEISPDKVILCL

MM.1S cells = assay: Antiproliferation assay; assay type: cell-based; conditions: Homo sapiens, MM1.S, 72 h, read-out: anti-proliferative effect
Procedure, shortened: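 MM.1S cells (RPMI, 10% FBS, 1% Pen/Strep, 37°C, 5% CO2) seeded at 10000 cells/well and grown 12 h, then exposed to test compound for 72 h. Viability read by CellTiter-Glo luminescence. Dose-response curves fitted by non-linear regression. Mean ± SEM of three technical replicates; representative of two independent experiments.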

Structure (SMILES): COc1cc([C@@H](CC(=O)O)c2ccc(C)c(CN3C[C@@H](C)Oc4cc(CCCCCCNC(=O)COc5cc6c7c(cccc7c5)C(=O)N(C5CCC(=O)N(C)C5=O)C6=O)ccc4S3(=O)=O)c2)cc2nnn(C)c12 (stereo partly drawn) [NJH-04–202, (3S)-3-(7-methoxy-1-methyl-1H-benzo[d][1,2,3]triazol-5-yl)-3-(4-methyl-3-(((4R)-4-methyl-7-(6-(2-((2-(1-methyl-2,6-dioxopiperidin-3-yl)-1,3-dioxo-2,3-dihydro-1H-benzo[de]isoquinolin-5-yl)oxy)acetamido)hexyl)-1,1-dioxido-3,4-dihydro-2H-benzo[b][1,4,5]oxathiazepin-2-yl)methyl)phenyl)propanoic acid]
KEAP1 degradation, negative control (KEAP1 [1]; WT MM.1S cells, 4 h): did not induce KEAP1 degradation

Structure (SMILES): COc1cc([C@@H](CC(=O)O)c2ccc(C)c(CN3C[C@@H](C)Oc4cc(CCCOCCNC(=O)C[C@@H]5N=C(c6ccc(Cl)cc6)c6c(sc(C)c6C)-n6c(C)nnc65)ccc4S3(=O)=O)c2)cc2nnn(C)c12 [NJH-05–141, (S)-3-(3-(((R)-7-(3-(2-(2-((S)-4-(4-chlorophenyl)-2,3,9-trimethyl-6H-thieno[3,2-f][1,2,4]triazolo[4,3-a][1,4]diazepin-6-yl)acetamido)ethoxy)propyl)-4-methyl-1,1-dioxido-3,4-dihydro-2H-benzo[b][1,4,5]oxathiazepin-2-yl)methyl)-4-methylphenyl)-3-(7-methoxy-1-methyl-1H-benzo[d][1,2,3]triazol-5-yl)propanoic acid]
cellular degradation of BRD4, linker library (BRD4; MM.1S cells): showed cellular degradation of BRD4 to a similar level to DGY-06–177-pk2

Structure (SMILES): COc1cc([C@@H](CC(=O)O)c2ccc(C)c(CN3C[C@@H](C)Oc4cc(CCCCNC(=O)C[C@@H]5N=C(c6ccc(Cl)cc6)c6c(sc(C)c6C)-n6c(C)nnc65)ccc4S3(=O)=O)c2)cc2nnn(C)c12 [NJH-05–138, (S)-3-(3-(((R)-7-(4-(2-((S)-4-(4-chlorophenyl)-2,3,9-trimethyl-6H-thieno[3,2-f][1,2,4]triazolo[4,3-a][1,4]diazepin-6-yl)acetamido)butyl)-4-methyl-1,1-dioxido-3,4-dihydro-2H-benzo[b][1,4,5]oxathiazepin-2-yl)methyl)-4-methylphenyl)-3-(7-methoxy-1-methyl-1H-benzo[d][1,2,3]triazol-5-yl)propanoic acid]
cellular degradation of BRD4, linker library (BRD4; MM.1S cells): showed cellular degradation of BRD4 to a similar level to DGY-06–177-pk2

Structure (SMILES): COc1cc(C(CC(=O)O)c2ccc(C)c(CN3C[C@@H](C)Oc4cc(CCCCCCNC(=O)C[C@@H]5N=C(c6ccc(Cl)cc6)c6c(sc(C)c6C)-n6c(C)nnc65)ccc4S3(=O)=O)c2)cc2nnn(C)c12 (mixture of isomers) [DGY-06–177, 3-(3-(((R)-7-(6-(2-((S)-4-(4-chlorophenyl)-2,3,9-trimethyl-6H-thieno[3,2-f][1,2,4]triazolo[4,3-a][1,4]diazepin-6-yl)acetamido)hexyl)-4-methyl-1,1-dioxido-3,4-dihydro-2H-benzo[b][1,4,5]oxathiazepin-2-yl)methyl)-4-methylphenyl)-3-(7-methoxy-1-methyl-1H-benzo[d][1,2,3]triazol-5-yl)propanoic acid]
concentration at which hook effect is exhibited (BRD4; MM.1S cells, 24 h): 5 µM
concentration of maximal BRD4 degradation (BRD4; MM.1S cells, 24 h): 1 µM
concentration at which KEAP1-BRD4BD2 dimerization is promoted (KEAP1-BRD4BD2): approximately 100 nM
pIC50 (KEAP1 [2]): 6.84

Structure (SMILES): CCOC(=O)C[C@@H](c1ccc(C)c(CN2C[C@@H](C)Oc3cc(CCCCCCNC(=O)C[C@@H]4N=C(c5ccc(Cl)cc5)c5c(sc(C)c5C)-n5c(C)nnc54)ccc3S2(=O)=O)c1)c1cc(OC)c2c(c1)nnn2C [NJH-05–146, Ethyl (S)-3-(3-(((R)-7-(6-(2-((S)-4-(4-chlorophenyl)-2,3,9-trimethyl-6H-thieno[3,2-f][1,2,4]triazolo[4,3-a][1,4]diazepin-6-yl)acetamido)hexyl)-4-methyl-1,1-dioxido-3,4-dihydro-2H-benzo[b][1,4,5]oxathiazepin-2-yl)methyl)-4-methylphenyl)-3-(7-methoxy-1-methyl-1H-benzo[d][1,2,3]triazol-5-yl)propanoate]
pIC50 (MM.1S cells): < 5.00
activity at prolonged timepoints (BRD4): inactive even at prolonged timepoints
BRD4 degradation, negative control (BRD4; MM.1S cells, 16-hour treatment at 0.1, 1, and 10 μM): did not result in degradation of BRD4
KEAP1 binding / engagement in TR-FRET Nrf2 peptide displacement assay (KEAP1 [2]): did not bind KEAP1

Second part, led by results:

concentration at which KEAP1-BRD4BD2 dimerization is induced (KEAP1-BRD4BD2): ~ 10 μM
Structure (SMILES): COc1cc([C@H](CC(=O)O)c2ccc(C)c(CN3C[C@@H](C)Oc4cc(CCCCCCNC(=O)C[C@@H]5N=C(c6ccc(Cl)cc6)c6c(sc(C)c6C)-n6c(C)nnc65)ccc4S3(=O)=O)c2)cc2nnn(C)c12 [DGY-06–177-pk1, (R)-3-(3-(((R)-7-(6-(2-((S)-4-(4-chlorophenyl)-2,3,9-trimethyl-6H-thieno[3,2-f][1,2,4]triazolo[4,3-a][1,4]diazepin-6-yl)acetamido)hexyl)-4-methyl-1,1-dioxido-3,4-dihydro-2H-benzo[b][1,4,5]oxathiazepin-2-yl)methyl)-4-methylphenyl)-3-(7-methoxy-1-methyl-1H-benzo[d][1,2,3]triazol-5-yl)propanoic acid]

KEAP1 degradation in CRBN knockout cells (KEAP1 [1]): not CRBN^−/− MM.1S cells
KEAP1 degradation (KEAP1 [1]): rapid degradation of KEAP1
KEAP1 degradation in wildtype cells (KEAP1 [1]): observed KEAP1 degradation
effect on CRBN (CRBN): spared CRBN
Structure (SMILES): COc1cc([C@@H](CC(=O)O)c2ccc(C)c(CN3C[C@@H](C)Oc4cc(CCCCCCNC(=O)COc5cc6c7c(cccc7c5)C(=O)N(C5CCC(=O)NC5=O)C6=O)ccc4S3(=O)=O)c2)cc2nnn(C)c12 (stereo partly drawn) [NJH-04–087, (3S)-3-(3-(((4R)-7-(6-(2-((2-(2,6-dioxopiperidin-3-yl)-1,3-dioxo-2,3-dihydro-1H-benzo[de]isoquinolin-5-yl)oxy)acetamido)hexyl)-4-methyl-1,1-dioxido-3,4-dihydro-2H-benzo[b][1,4,5]oxathiazepin-2-yl)methyl)-4-methylphenyl)-3-(7-methoxy-1-methyl-1H-benzo[d][1,2,3]triazol-5-yl)propanoic acid]
selectivity of degradation across the proteome (OVCAR8 cells): selective for inducing degradation of KEAP1 across the proteome and does not degrade any zinc finger proteins

KEAP1 degradation in CRBN knockout cells (KEAP1 [1]): not CRBN^−/− MM.1S cells
KEAP1 degradation (KEAP1 [1]): rapid degradation of KEAP1
KEAP1 degradation in wildtype cells (KEAP1 [1]): observed KEAP1 degradation
effect on CRBN (CRBN): spared CRBN
Structure (SMILES): COc1cc([C@@H](CC(=O)O)c2ccc(C)c(CN3C[C@@H](C)Oc4cc(CCCCCCNC(=O)COc5cccc6c5C(=O)N(C5CCC(=O)NC5=O)C6=O)ccc4S3(=O)=O)c2)cc2nnn(C)c12 (stereo partly drawn) [NJH-04–086, (3S)-3-(3-(((4R)-7-(6-(2-((2-(2,6-dioxopiperidin-3-yl)-1,3-dioxoisoindolin-4-yl)oxy)acetamido)hexyl)-4-methyl-1,1-dioxido-3,4-dihydro-2H-benzo[b][1,4,5]oxathiazepin-2-yl)methyl)-4-methylphenyl)-3-(7-methoxy-1-methyl-1H-benzo[d][1,2,3]triazol-5-yl)propanoic acid]
selectivity of degradation across the proteome (OVCAR8 cells): clear degradation of KEAP1 and a few zinc finger proteins

BRD4 degradation (BRD4; MM.1S cells, 24 h): failed to degrade BRD4
KEAP1-BRD4BD2 ternary complex formation / dimerization (KEAP1-BRD4BD2): did not induce ternary complex formation
pIC50 (KEAP1 [2]; read-out: IC50, KEAP1-NRF2 TR-FRET displacement): 6.83
Structure (SMILES): COc1cc(C(CC(=O)O)c2ccc(C)c(CN(C)S(=O)(=O)c3ccc(OCCCCCCNC(=O)C[C@@H]4N=C(c5ccc(Cl)cc5)c5c(sc(C)c5C)-n5c(C)nnc54)cc3)c2)cc2nnn(C)c12 (stereo partly drawn) [DGY-05–089, 3-(3-(((4-((6-(2-((S)-4-(4-chlorophenyl)-2,3,9-trimethyl-6H-thieno[3,2-f][1,2,4]triazolo[4,3-a][1,4]diazepin-6-yl)acetamido)hexyl)oxy)-N-methylphenyl)sulfonamido)methyl)-4-methylphenyl)-3-(7-methoxy-1-methyl-1H-benzo[d][1,2,3]triazol-5-yl)propanoic acid]
